Results taken from publication PMC10155261 (European journal of medicinal chemistry, 2022).
Like-named read-outs stand apart in the source and are kept apart here. Values belong to the compound of their own block, whether it stands above or below them.

Legend:
[1] = test system: CCI-induced mechanical allodynia in rats; assay: Chronic constriction injury; format: in vivo, Sprague-Dawley rats; conditions: i.p., 32 mg/kg
[2] = test system: CFA-induced nociceptive hypersensitivity in rats; assay: CFA-induced inflammatory pain model, von Frey mechanical nociception; format: in vivo, Sprague-Dawley rats; conditions: i.p.
LPA5 [3] = conditions: cAMP assay ref 31; cited from earlier work
LPA5 [4] = conditions: SAR study of Kawamoto et al. ref 32; cited from earlier work
hLPA5 [5] = target: T1, hLPA5 (Homo sapiens, UniProt Q9H1C0); assay: LPA5 calcium mobilization assay; format: cell-based; conditions: for IC50, nM: RH7777-hLPA5 cells, against EC80 (30 nM) of hexadecyl LPA 16:0, mean ± SEM
How it was run: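 RH7777-hLPA5 cells were plated on poly-D-lysine at 20,000 cells/well in 0.2% FBS medium for 18–20 h at 37 °C. They were loaded 45 min with Calcium 5 dye in HBSS, 20 mM HEPES and 2.5 mM probenecid, pH 7.4. Eight test-compound concentrations were pre-incubated for 15 min at 37 °C, then hexadecyl LPA 16:0 EC80 (30 nM) was added at 10 s. Fluorescence (485/525 nm) was read every 1 s for 90 s. IC50 came from a three-parameter logistic fit of RFU. Duplicate determinations; two or at least three independent experiments.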

hLPA5 [6] = target: T1, hLPA5; assay: LPA5 TR-FRET Lance Ultra cAMP assay; format: cell-based; conditions: for fold less potent than 2: cAMP assay
LPA5 [7] = conditions: read-out: IC50, binding to [^3H]LPA; literature value ref 8; cited from earlier work

T1 sequence (Q9H1C0 whole entry): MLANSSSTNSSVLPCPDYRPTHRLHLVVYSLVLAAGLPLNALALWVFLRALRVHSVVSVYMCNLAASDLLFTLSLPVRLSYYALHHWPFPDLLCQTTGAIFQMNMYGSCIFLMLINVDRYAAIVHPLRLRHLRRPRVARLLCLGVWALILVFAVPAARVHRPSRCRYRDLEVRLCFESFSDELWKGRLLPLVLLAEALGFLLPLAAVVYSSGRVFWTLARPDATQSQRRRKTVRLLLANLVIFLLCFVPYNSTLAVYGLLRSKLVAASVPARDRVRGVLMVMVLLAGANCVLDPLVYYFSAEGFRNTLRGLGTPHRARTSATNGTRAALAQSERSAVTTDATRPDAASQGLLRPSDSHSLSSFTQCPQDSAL

SMILES: COc1cc2c(C(=O)N3CCCCC3)cn(-c3noc4ccc(C)cc34)c(=O)c2cc1OC [Compound 2, 6,7-Dimethoxy-2-(5-methylbenzo[d]isoxazol-3-yl)-4-(piperidine-1-carbonyl)isoquinolin-1(2H)-o-ne, reference compound]
- antinociceptive effect in CCI model [1]: full antinociceptive effects
- effect on CFA-induced nociceptive hypersensitivity ([2]; 32 mg/kg): did not fully reverse the nociceptive hypersensitivity
- duration of effect in CFA model ([2]; 65 and 66 at 17.8 mg/kg, 2 at 32 mg/kg): ~ 2 h
- IC50 (LPA5 [3]): 38 nM

SMILES: CCN1CCc2ccc(-n3cc(C(=O)N4CCC(F)CC4)c4cc(OC)c(OC)cc4c3=O)cc21 [Compound 3, 2-(1-Ethylindolin-6-yl)-4-(4-fluoropiperidine-1-carbonyl)-6,7-dimethoxyisoquinolin-1(2H)-one, reference compound]
- IC50 (LPA5 [4]): 120 nM
- fold less potent than 2 (hLPA5 [5]; in both calcium mobilization and cAMP assays): 2–3 fold

SMILES: COc1cc2c(C(=O)N(C)Cc3ccncc3)cn(-c3cccc(N(C)C)c3)c(=O)c2cc1OC [Compound 11, 2-(3-(Dimethylamino)phenyl)-6,7-dimethoxy-N-methyl-1-oxo-N-(pyridin-4-ylmethyl)-1,2-dihydr-oisoquinoline-4-carboxamide]
- IC50, nM (hLPA5 [5]): inactive

SMILES: COc1cc2c(C(=O)N3CCCC3)cn(-c3cccc(N(C)C)c3)c(=O)c2cc1OC [Compound 14, 2-(3-(Dimethylamino)phenyl)-6,7-dimethoxy-4-(pyrrolidine-1-carbonyl)isoquinolin-1(2H)-one]
- IC50, nM (hLPA5 [5]): inactive

SMILES: C#CC1CCN(C(=O)c2cn(-c3cccc(N(C)C)c3)c(=O)c3cc(OC)c(OC)cc23)CC1 [Compound 26, 2-(3-(Dimethylamino)phenyl)-4-(4-ethynylpiperidine-1-carbonyl)-6,7-dimethoxyisoquinolin-1(2-H)-one]
- IC50 (hLPA5 [6]): 890 ± 100 nM
- fold less potent than 2 (hLPA5 [6]): 4 – 10 fold
- fold more potent than the unsubstituted piperidine 15 (hLPA5 [5]; calcium assay): ~ 2 fold

SMILES: CN(C)c1cccc(-n2cc(C(=O)N3CCC(F)CC3)c3ccccc3c2=O)c1 [Compound 34, 2-(3-(Dimethylamino)phenyl)-4-(4-fluoropiperidine-1-carbonyl)isoquinolin-1(2H)-one]
- IC50, nM (hLPA5 [5]): total loss of potency

SMILES: COc1cc2c(=O)n(-c3cccc(N(C)C)c3)cc(C(=O)N3CCC(F)CC3)c2cc1OCc1ccccn1 [Compound 45, 2-(3-(Dimethylamino)phenyl)-4-(4-fluoropiperidine-1-carbonyl)-7-methoxy-6-(pyridin-2-ylmeth-oxy)isoquinolin-1(2H)-one]
- IC50, nM (hLPA5 [5]): total loss of activity

SMILES: COc1cc2c(C(=O)N3CCCCC3)cn(-c3cccc(C(N)=O)c3)c(=O)c2cc1OC [Compound 50, 3-(6,7-Dimethoxy-1-oxo-4-(piperidine-1-carbonyl)isoquinolin-2(1H)-yl)benzamide]
- IC50, nM (hLPA5 [5]): completely inactive

SMILES: COc1cc2c(C(=O)N3CCCCC3)cn(-c3ccc4occ(C)c4c3)c(=O)c2cc1OC [Compound 56, 6,7-Dimethoxy-2-(3-methylbenzofuran-5-yl)-4-(piperidine-1-carbonyl)isoquinolin-1(2H)-one]
- potency difference between cAMP and calcium mobilization assays (hLPA5 [6]): 3.9 fold

SMILES: CCCCCCCCCCCCCCCCOC[C@@H](O)COP(=O)(O)O [hexadecyl LPA 16:0, reference compound]
- IC50 (LPA5 [7]): 7.5 nM
- potency difference between cAMP and calcium mobilization assays (hLPA5 [6]): about 6 fold

Other lines, results leading:

- IC50, nM (hLPA5 [5]): inactive
SMILES: COc1cc2c(C(=O)N(C)C)cn(-c3cccc(N(C)C)c3)c(=O)c2cc1OC [Compound 10, 2-(3-(Dimethylamino)phenyl)-6,7-dimethoxy-N,N-dimethyl-1-oxo-1,2-dihydroisoquinoline-4-car-boxamide]

- IC50, nM (hLPA5 [5]): inactive
SMILES: COc1cc2c(C(=O)N3CCC3)cn(-c3cccc(N(C)C)c3)c(=O)c2cc1OC [Compound 13, 4-(Azetidine-1-carbonyl)-2-(3-(dimethylamino)phenyl)-6,7-dimethoxyisoquinolin-1(2H)-one]

- fold less potent than 2 (hLPA5 [6]): 4 – 10 fold
SMILES: COc1cc2c(C(=O)N3CCC(F)CC3)cn(-c3cccc(N(C)C)c3)c(=O)c2cc1OC [Compound 23, 2-(3-(Dimethylamino)phenyl)-4-(4-fluoropiperidine-1-carbonyl)-6,7-dimethoxyisoquinolin-1(2H-)-one]

- IC50 (hLPA5 [6]): 2100 ± 300 nM
- fold less potent than 2 (hLPA5 [6]): 4 – 10 fold
SMILES: COc1cc2c(C(=O)N3CCC(C#N)CC3)cn(-c3cccc(N(C)C)c3)c(=O)c2cc1OC [Compound 24, 1-(2-(3-(Dimethylamino)phenyl)-6,7-dimethoxy-1-oxo-1,2-dihydroisoquinoline-4-carbonyl)piper-idine-4-carbonitrile]

- IC50, nM (hLPA5 [5]): total loss of activity
SMILES: COc1cc2c(=O)n(-c3cccc(N(C)C)c3)cc(C(=O)N3CCC(F)CC3)c2cc1OCc1cccc2ccccc12 [Compound 44, 2-(3-(Dimethylamino)phenyl)-4-(4-fluoropiperidine-1-carbonyl)-7-methoxy-6-(naphthalen-1-ylm-ethoxy)isoquinolin-1(2H)-one]

- IC50, nM (hLPA5 [5]): completely inactive
SMILES: COc1cc2c(C(=O)N3CCCCC3)cn(-c3cccc(C(=O)N(C)C)c3)c(=O)c2cc1OC [Compound 51, 3-(6,7-Dimethoxy-1-oxo-4-(piperidine-1-carbonyl)isoquinolin-2(1H)-yl)-N,N-dimethylbenzamide]

- potency difference between cAMP and calcium mobilization assays (hLPA5 [6]): 7.2 fold
SMILES: COc1cc2c(C(=O)N3CCCCC3)cn(-c3ccc4ccn(C)c4c3)c(=O)c2cc1OC [Compound 58, 6,7-Dimethoxy-2-(1-methyl-1H-indol-6-yl)-4-(piperidine-1-carbonyl)isoquinolin-1(2H)-one]

- fold less potent than 3 and 66 (hLPA5 [5]; calcium assay): ~ 4 fold
SMILES: COc1cc2c(C(=O)N3CCC(F)CC3)cn(-c3ccc4occ(C)c4c3)c(=O)c2cc1OC [Compound 64, 4-(4-Fluoropiperidine-1-carbonyl)-6,7-dimethoxy-2-(3-methylbenzofuran-5-yl)isoquinolin-1(2H)-one]
